Measurements reported in ChEMBL document CHEMBL5143722, “Antimicrobial Peptides against Multidrug-Resistant Pseudomonas aeruginosa Biofilm from Cystic Fibrosis Patients” (J Med Chem, 2022).
Activity calls are given as the source filed them. No cut-off for these calls is given here.

Experiments:
Pseudomonas aeruginosa [1] = experiment: Antibiofilm activity against Pseudomonas aeruginosa clinical isolate 24 assessed as inhibition of biofilm formation at sub-inhibitory concentration incubated for 24 hrs by crystal violet staining based microtiter plate method; assay type: functional, organism-based
Outline: (§1)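 Washed overnight cultures in BM2 medium at 1 × 10^6 CFU/mL with 2-fold serial peptide dilutions in a U-bottom 96-well plate. Incubated 24 h at 37 °C without agitation. Unattached cells washed off, then 0.1% crystal violet stain read at 590 nm. No-bacteria blanks. Biomass expressed as % of untreated biofilm. At least three biological repeats.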

Pseudomonas aeruginosa [2] = experiment: Antibiofilm activity against Pseudomonas aeruginosa clinical isolate 25 assessed as inhibition of biofilm formation at sub-inhibitory concentration incubated for 24 hrs by crystal violet staining based microtiter plate method; assay type: functional, organism-based; outline: as §1
Pseudomonas aeruginosa [3] = experiment: Antibiofilm activity against Pseudomonas aeruginosa clinical isolate 46 assessed as inhibition of biofilm formation at sub-inhibitory concentration incubated for 24 hrs by crystal violet staining based microtiter plate method; assay type: functional, organism-based; outline: as §1
Pseudomonas aeruginosa [4] = experiment: Antibiofilm activity against Pseudomonas aeruginosa clinical isolate 53 assessed as inhibition of biofilm formation at sub-inhibitory concentration incubated for 24 hrs by crystal violet staining based microtiter plate method; assay type: functional, organism-based; outline: as §1
Pseudomonas aeruginosa [5] = experiment: Antibiofilm activity against Pseudomonas aeruginosa clinical isolate 71 assessed as inhibition of biofilm formation at sub-inhibitory concentration incubated for 24 hrs by crystal violet staining based microtiter plate method; assay type: functional, organism-based; outline: as §1
Pseudomonas aeruginosa [6] = experiment: Antibiofilm activity against Pseudomonas aeruginosa clinical isolate 72 assessed as inhibition of biofilm formation at sub-inhibitory concentration incubated for 24 hrs by crystal violet staining based microtiter plate method; assay type: functional, organism-based; outline: as §1
Pseudomonas aeruginosa [7] = experiment: Antibiofilm activity against Pseudomonas aeruginosa clinical isolate 99 assessed as inhibition of biofilm formation at sub-inhibitory concentration incubated for 24 hrs by crystal violet staining based microtiter plate method; assay type: functional, organism-based; outline: as §1
Pseudomonas aeruginosa [8] = experiment: Antibiofilm activity against Pseudomonas aeruginosa clinical isolate 629 assessed as inhibition of biofilm formation at sub-inhibitory concentration incubated for 24 hrs by crystal violet staining based microtiter plate method; assay type: functional, organism-based; outline: as §1
Pseudomonas aeruginosa [9] = experiment: Antibiofilm activity against Pseudomonas aeruginosa clinical isolate 99 assessed as inhibition of biofilm formation at MIC incubated for 24 hrs by crystal violet staining based microtiter plate method; assay type: functional, organism-based; outline: as §1
Pseudomonas aeruginosa [10] = experiment: Antibiofilm activity against Pseudomonas aeruginosa clinical isolate 995 assessed as inhibition of biofilm formation at MIC incubated for 24 hrs by crystal violet staining based microtiter plate method; assay type: functional, organism-based; outline: as §1
Pseudomonas aeruginosa [11] = experiment: Induction of biofilm degradation of Pseudomonas aeruginosa clinical isolate 24 incubated for 1 hr by crystal violet staining analysis relative to control; assay type: functional; settings: dose 50.0 µM
Outline: (§2)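 Bacteria at 1 × 10^6 CFU/mL in BM2 grown static at 37 °C for 24 h to form biofilm. Wells rinsed of unattached cells, then exposed for 1 h to serial peptide dilutions (1.56–50 μM). Washed, stained with 0.1% crystal violet, A590 read. Biomass given as % of untreated biofilm; no-bacteria wells as blanks. At least three biological repeats.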

Pseudomonas aeruginosa [12] = experiment: Induction of biofilm degradation of Pseudomonas aeruginosa clinical isolate 25 at 50 uM incubated for 1 hr by crystal violet staining analysis relative to control; assay type: functional; outline: as §2
Pseudomonas aeruginosa [13] = experiment: Induction of biofilm degradation of Pseudomonas aeruginosa clinical isolate 29 at 50 uM incubated for 1 hr by crystal violet staining analysis relative to control; assay type: functional; outline: as §2
Pseudomonas aeruginosa [14] = experiment: Induction of biofilm degradation of Pseudomonas aeruginosa clinical isolate 40 at 50 uM incubated for 1 hr by crystal violet staining analysis relative to control; assay type: functional; outline: as §2
Pseudomonas aeruginosa [15] = experiment: Induction of biofilm degradation of Pseudomonas aeruginosa clinical isolate 46 at 50 uM incubated for 1 hr by crystal violet staining analysis relative to control; assay type: functional; outline: as §2
Pseudomonas aeruginosa [16] = experiment: Induction of biofilm degradation of Pseudomonas aeruginosa clinical isolate 52 at 50 uM incubated for 1 hr by crystal violet staining analysis relative to control; assay type: functional; outline: as §2
Pseudomonas aeruginosa [17] = experiment: Induction of biofilm degradation of Pseudomonas aeruginosa clinical isolate 53 at 50 uM incubated for 1 hr by crystal violet staining analysis relative to control; assay type: functional; outline: as §2
Pseudomonas aeruginosa [18] = experiment: Induction of biofilm degradation of Pseudomonas aeruginosa clinical isolate 71 at 50 uM incubated for 1 hr by crystal violet staining analysis relative to control; assay type: functional; outline: as §2
Pseudomonas aeruginosa [19] = experiment: Induction of biofilm degradation of Pseudomonas aeruginosa clinical isolate 72 at 50 uM incubated for 1 hr by crystal violet staining analysis relative to control; assay type: functional; outline: as §2
Pseudomonas aeruginosa [20] = experiment: Induction of biofilm degradation of Pseudomonas aeruginosa clinical isolate 82 at 50 uM incubated for 1 hr by crystal violet staining analysis relative to control; assay type: functional; outline: as §2
Pseudomonas aeruginosa [21] = experiment: Induction of biofilm degradation of Pseudomonas aeruginosa clinical isolate 99 at 50 uM incubated for 1 hr by crystal violet staining analysis relative to control; assay type: functional; outline: as §2
Pseudomonas aeruginosa [22] = experiment: Induction of biofilm degradation of Pseudomonas aeruginosa clinical isolate 172 at 50 uM incubated for 1 hr by crystal violet staining analysis relative to control; assay type: functional; outline: as §2
Pseudomonas aeruginosa [23] = experiment: Induction of biofilm degradation of Pseudomonas aeruginosa clinical isolate 238 at 50 uM incubated for 1 hr by crystal violet staining analysis relative to control; assay type: functional; outline: as §2
Pseudomonas aeruginosa [24] = experiment: Induction of biofilm degradation of Pseudomonas aeruginosa clinical isolate 251 at 50 uM incubated for 1 hr by crystal violet staining analysis; assay type: functional; outline: as §2
Pseudomonas aeruginosa [25] = experiment: Induction of biofilm degradation of Pseudomonas aeruginosa clinical isolate 629 at 50 uM incubated for 1 hr by crystal violet staining analysis relative to control; assay type: functional; outline: as §2
Pseudomonas aeruginosa [26] = experiment: Induction of biofilm degradation of Pseudomonas aeruginosa clinical isolate 995 at 50 uM incubated for 1 hr by crystal violet staining analysis relative to control; assay type: functional; outline: as §2
Pseudomonas aeruginosa [27] = experiment: Induction of biofilm degradation of Pseudomonas aeruginosa PAO1 at 50 uM incubated for 1 hr by crystal violet staining analysis relative to control; assay type: functional; outline: as §2
Pseudomonas aeruginosa [28] = experiment: Induction of biofilm degradation of Pseudomonas aeruginosa clinical isolate 24 at sub MIC concentration incubated for 1 hr by crystal violet staining analysis; assay type: functional; outline: as §2
Pseudomonas aeruginosa [29] = experiment: Induction of biofilm degradation of Pseudomonas aeruginosa clinical isolate 40 at sub MIC concentration incubated for 1 hr by crystal violet staining analysis; assay type: functional; outline: as §2
Pseudomonas aeruginosa [30] = experiment: Induction of biofilm degradation of Pseudomonas aeruginosa clinical isolate 53 at sub MIC concentration incubated for 1 hr by crystal violet staining analysis; assay type: functional; outline: as §2
Pseudomonas aeruginosa [31] = experiment: Induction of biofilm degradation of Pseudomonas aeruginosa clinical isolate 59 at <12.5 uM incubated for 1 hr by crystal violet staining analysis; assay type: functional; outline: as §2
Pseudomonas aeruginosa [32] = experiment: Inhibition of biofilm formation of Pseudomonas aeruginosa clinical isolate 24 derived from cystic fibrosis patient sputum at 0.78 to 25 uM by crystal violet based staining analysis; assay type: functional, organism-based; settings: dose 0.78-25 µM
Outline: (§3)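 CF patient sputum diluted 10-fold with BM2, bacteria added with serial peptide dilutions starting from the highest MIC per isolate. Inoculum suspension 1 × 10^6 CFU/mL. Incubated 24 h at 37 °C without agitation. Unattached cells washed away, then 0.1% crystal violet staining and A590. Biomass given as % of untreated, with no-bacteria blanks.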

Pseudomonas aeruginosa [33] = experiment: Inhibition of biofilm formation of Pseudomonas aeruginosa clinical isolate 24 derived from cystic fibrosis patient sputum at 0.09 to 3.12 uM by crystal violet based staining analysis; assay type: functional, organism-based; settings: dose 0.09-3.12 µM; outline: as §3
Pseudomonas aeruginosa [34] = experiment: Inhibition of biofilm formation of Pseudomonas aeruginosa clinical isolate 82 derived from cystic fibrosis patient sputum at 0.09 to 3.12 uM by crystal violet based staining analysis; assay type: functional, organism-based; settings: dose 0.09-3.12 µM; outline: as §3
Pseudomonas aeruginosa [35] = experiment: Inhibition of biofilm formation of Pseudomonas aeruginosa PAO1 in patient derived CF-sputum at 0.09 to 3.12 uM by crystal violet based staining analysis; assay type: functional, organism-based; settings: dose 0.09-3.12 µM; outline: as §3

Structure (SMILES)	inhibition (Pseudomonas aeruginosa [1])	inhibition (Pseudomonas aeruginosa [2])	inhibition (Pseudomonas aeruginosa [3])	inhibition (Pseudomonas aeruginosa [4])	inhibition (Pseudomonas aeruginosa [5])	inhibition (Pseudomonas aeruginosa [6])	inhibition (Pseudomonas aeruginosa [7])	inhibition (Pseudomonas aeruginosa [8])	Activity (Pseudomonas aeruginosa [11])	Activity (Pseudomonas aeruginosa [12])	Activity (Pseudomonas aeruginosa [13])	Activity (Pseudomonas aeruginosa [14])	Activity (Pseudomonas aeruginosa [15])	Activity (Pseudomonas aeruginosa [16])	Activity (Pseudomonas aeruginosa [17])	Activity (Pseudomonas aeruginosa [18])	Activity (Pseudomonas aeruginosa [19])	Activity (Pseudomonas aeruginosa [20])	Activity (Pseudomonas aeruginosa [21])	Activity (Pseudomonas aeruginosa [22])	further results
CC(C)C[C@H](NC(=O)[C@H](CC(C)C)NC(=O)[C@H](CCCCN)NC(=O)[C@H](CC(C)C)NC(=O)[C@H](CC(C)C)NC(=O)[C@H](CCCCN)NC(=O)[C@H](CCCCN)NC(=O)[C@H](CC(C)C)NC(=O)[C@H](CC(C)C)NC(=O)[C@H](CCCCN)NC(=O)[C@H](CCCCN)NC(=O)[C@H](CC(C)C)NC(=O)[C@H](CC(C)C)NC(=O)[C@H](CCCCN)NC(=O)[C@@H](N)CC(C)C)C(N)=O	Active	Active	Active	Active	Active	Active	Active	Active	60%	60%	60%	60%	60%	60%	60%	60%	60%	60%	60%	60%	inhibition (Pseudomonas aeruginosa [9]): Active; inhibition (Pseudomonas aeruginosa [10]): Active; Activity (Pseudomonas aeruginosa [23]): 60%; Activity (Pseudomonas aeruginosa [24]): 60%; Activity (Pseudomonas aeruginosa [25]): 60%; Activity (Pseudomonas aeruginosa [26]): 60%; Activity (Pseudomonas aeruginosa [27]): 60%; Activity (Pseudomonas aeruginosa [28]): Active; Activity (Pseudomonas aeruginosa [29]): Active; Activity (Pseudomonas aeruginosa [30]): Active; Activity (Pseudomonas aeruginosa [31]): Active; inhibition (Pseudomonas aeruginosa [32]): Active; inhibition (Pseudomonas aeruginosa [33]): Active; inhibition (Pseudomonas aeruginosa [34]): Active; inhibition (Pseudomonas aeruginosa [35]): Active
CC(C)C[C@H](NC(=O)[C@H](CC(C)C)NC(=O)[C@H](CC(C)C)NC(=O)[C@H](CC(C)C)NC(=O)[C@H](CC(C)C)NC(=O)[C@H](CC(C)C)NC(=O)[C@H](CC(C)C)NC(=O)[C@H](CC(C)C)NC(=O)[C@H](CC(C)C)NC(=O)[C@H](CCCCN)NC(=O)[C@H](CCCCN)NC(=O)[C@@H](N)CCCCN)C(=O)N[C@@H](CCCCN)C(=O)N[C@@H](CCCCN)C(=O)N[C@@H](CCCCN)C(N)=O	Active	Active	Active	Active	Active	Active	Active	Active	60%	60%	60%	60%	60%	60%	60%	60%	60%	60%	60%	60%	Activity (Pseudomonas aeruginosa [23]): 60%; Activity (Pseudomonas aeruginosa [24]): 60%; Activity (Pseudomonas aeruginosa [25]): 60%; Activity (Pseudomonas aeruginosa [26]): 60%; Activity (Pseudomonas aeruginosa [27]): 60%; Activity (Pseudomonas aeruginosa [28]): Active; Activity (Pseudomonas aeruginosa [29]): Active; Activity (Pseudomonas aeruginosa [30]): Active; Activity (Pseudomonas aeruginosa [31]): Active; inhibition (Pseudomonas aeruginosa [32]): Active; inhibition (Pseudomonas aeruginosa [33]): Active; inhibition (Pseudomonas aeruginosa [34]): Active; inhibition (Pseudomonas aeruginosa [35]): Active
